Assay outcomes (PubChem)
PMI act = activators of human PMI, primary screen, biochemical, fluorescence intensity, near-Km mannose 6-phosphate | Mannose-6-phosphate isomerase (Homo sapiens), P34949 | purified human PMI, coupled resazurin fluorescence, 20 min; stronger effect = higher value; 1 = vehicle control, 0 substrate-free wells | activation factor at 20 µM | hit rate 0.005% among 190,000;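 active means activation factor of 2 or more at 20 µM, relative to plate controls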
Rad51 HR inh = human RAD51 strand exchange inhibitors, primary screen, biochemical, fluorescence | inhibition, % at 10 µM | hit rate 0.085% among 200,000 | hRad51 DNA strand exchange, fluorescence dequenching;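 active means inhibition above 40% at the single screening dose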;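 further: 0% = DMSO control wells and 100% = blanks with heterologous ssDNA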
Target sequence (Q06609 whole entry, looked up): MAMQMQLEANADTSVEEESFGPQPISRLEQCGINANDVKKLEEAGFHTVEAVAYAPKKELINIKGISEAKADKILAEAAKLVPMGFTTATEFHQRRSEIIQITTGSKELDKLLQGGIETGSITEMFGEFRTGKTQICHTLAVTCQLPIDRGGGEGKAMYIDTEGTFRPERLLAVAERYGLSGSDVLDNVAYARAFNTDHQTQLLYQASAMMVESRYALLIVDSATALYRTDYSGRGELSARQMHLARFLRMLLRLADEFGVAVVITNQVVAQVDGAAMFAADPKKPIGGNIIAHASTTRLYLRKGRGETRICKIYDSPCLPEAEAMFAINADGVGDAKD
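Assay system: Human Rad51 nucleoprotein filaments preassembled on unlabelled ssDNA | Reagent: Donor/quencher-labelled 47-bp dsDNA substrate | Doses: One concentration, 10 µM final | Times: 37 °C 15-min filament assembly, 30-min compound preincubation, 15-min exchange | Technique: Fluorescein emission 520 nm, excitation 485 nm | Benchmarks: Plate control and blank wells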
L major viab = Leishmania major promastigote growth inhibition, primary screen | Leishmania major promastigotes, resazurin fluorescence viability | inhibition, % at 10 µM | hit rate 9% among 200,000; in the data active means inhibition above about 50%;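 further: promastigotes grown with compound for 44 hours at 28 °C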
PMI act satM6P = human PMI activators, high substrate, primary screen, biochemical, fluorescence intensity, near-saturating mannose 6-phosphate. activation factor at 20 µM. coupled PMI enzyme assay, resazurin fluorescence, 20 min; stronger effect = higher value; 1 = untreated enzyme, 0 = substrate-free blank. Mannose-6-phosphate isomerase (Homo sapiens), P34949. hit rate 0.34% among 190,000;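 active means activation factor of 2 or more at 20 µM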
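test system = human PMI in coupled enzyme assay | medium = HEPES-buffered pH 7.4 with magnesium and detergent | also added = 1.0 mM mannose-6-phosphate substrate with 0.22 mM NADP+ | compound = 20 µM single dose | times = 20 min incubation at room temperature | measured by = resorufin fluorescence (Ex 544/Em 590 nm) from resazurin via diaphorase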
WT yeast gro inh = growth inhibition of WT strain, primary screen, mitochondrial fusion inhibitor project, WT and mutant strains, chemical genetic. hit rate 2.1% among 190,000. mitochondrial fusion phenotypic screen. inhibition, % at 10 µM. AID 1362, 2008; in the data active means inhibition above about 58%; tested in S. cerevisiae
Calpain2 inh = inhibitors of pig calpain II, primary screen, biochemical, fluorogenic peptide substrate, 1536-well | purified calpain II, 30 min | hit rate 0.37% among 220,000 | inhibition, % at 16 µM;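 active means inhibition above about 50%, limit read from the data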
Starred values were filed as active, the others as inactive; i = inactive; x = no result shown. The list is not random: actives were taken first. Their share in the collection is about 9.8%.

SMILES	PMI act	Rad51 HR inh	L major viab	PMI act satM6P	WT yeast gro inh	Calpain2 inh
COc1cccc(NC(=O)C(=O)N2CCOCC2)c1	1.1	-7	-2	1.1	0	-8
Brc1ccccc1-c1nnc(CSc2nncn2-c2ccccc2)o1	1	3	98*	1.1	-5	-51
CC(C)C(c1nnnn1C(C)(C)C)N1CCOCC1 (stereo not drawn)	0.8	-2	0	0.9	-1	-37
OC1CCCN(CC(O)COC(c2ccccc2)c2ccccc2)C1 (stereo not drawn)	x	3	x	x	x	-19
CCN1C(=O)/C(=C/c2ccc(C)o2)N(C)C1=S	0.8	-4	3	0.7	-4	4
N#Cc1ccccc1Oc1ccccc1C=O	1	-10	57*	1	-5	21
O=C(c1nc2ccccn2c1CN1CCCC(c2nc3ccccc3o2)C1)N1CCCC1 (stereo not drawn)	0.9	10	-1	0.9	9	35
O=Cc1cc2ccccc2nc1SCc1ccc(Cl)c(Cl)c1	0.9	-2	95*	1	19	15
O=C(CSc1ccc(-c2cccs2)nn1)NCc1ccccc1Cl	0.9	8	14	0.9	-2	7
CCOC(=O)Cn1c(C)[n+](CC(=O)c2ccccc2)c2ccccc21	x	-4	x	x	x	-16
CCn1cc(C(=O)NCc2ccc3c(c2)OCO3)c(=O)c2cc(F)c(N3CCN(C)CC3)cc21	1	1	79*	1	10	x
S=C(NCc1ccccc1)N1CCN(C2CCCCC2)CC1	x	x	x	x	x	2
COc1ccccc1-n1c(=S)[nH]c2c(sc(=S)n2-c2ccccc2C)c1=O	1.1	8	-7	1.1	-19	14
Cc1c(N2C(=O)/C(=C\c3ccccc3O)SC2=S)c(=O)n(-c2ccccc2)n1C	x	x	x	x	x	17
COc1ccc(/C=C2\COc3ccccc3C2=O)cc1OC	0.9	-6	100*	0.9	22	18
CC(C)C(=O)N(Cc1ccc2c(c1)OCO2)Cc1ccccn1	1.1	-4	-6	1	-1	20
O=C(O)COCC(=O)Nc1ccc(-n2nc(C(F)(F)F)cc2-c2cccs2)cc1	x	x	x	x	x	-31
COc1cc(OC)c(OC)cc1/C=N/Nc1ncnc2c1[nH]c1ccccc12	0.9	-1	61*	1	3	-204
CC(C)c1nc2ccc(Br)cn2c1NC1CCCC1	0.9	9	40	0.9	-1	7
CC1=NC(=O)C(N=Nc2cccc3ccccc23)N1c1ccccc1 (stereo not drawn)	x	x	-7	x	x	x
CC1=Nc2ccccc2N=C(NC(=O)CN2CCN(c3ccc(F)cc3)CC2)C1c1ccccc1 (stereo not drawn)	x	4	x	x	x	-26
COc1ccccc1C(N)=S	1.1	19	-2	1.1	4	-6
CC(=O)NC(c1ccc(C)cc1)c1cc([N+](=O)[O-])c2cccnc2c1O (stereo not drawn)	0.7	-18	-8	0.4	-14	-73
Cc1ccc(-n2[nH]c(C)c(C=Nc3ccc(S(=O)(=O)N4CCOCC4)cc3)c2=O)c(C)c1	1	-5	52*	1.1	13	21
O=C(CSc1ccccc1)NCCCN1CCOCC1	0.9	-6	77*	1	-12	-6
SMILES	PMI act	Rad51 HR inh	L major viab	PMI act satM6P	WT yeast gro inh	Calpain2 inh
CCN1C(=O)/C(=C/c2ccc(N3CCCC3)cc2)NC1=S	0.9	i	42	0.9	36	22
CCCc1nn(C)c(C(=O)Nc2ccccc2)c1Cl	0.9	-9	-6	1	-2	0
C=CCn1c(-c2cc3c(s2)CCC(CC)C3)n[nH]c1=S (stereo not drawn)	1	12	-7	1	74*	-356
COc1ccc(C(NC(=O)c2c(F)c(F)c(F)c(F)c2F)c2ccccc2)cc1 (stereo not drawn)	0.9	0	95*	1	29	17
CCc1nnc(NS(=O)(=O)c2ccc(NC(=S)NC(=O)c3ccc(OC)c(OC)c3)cc2)s1	0.7	x	-9	0.9	6	-42
CCNc1nc(NC(C)C)nc(N(n2cnnc2)S(=O)(=O)c2ccc(C)cc2)n1	0.8	-16	58*	0.9	-14	8
COc1ccc(S(=O)(=O)N=Nc2c(O)[nH]c3ccccc23)cc1	1.9	0	-8	2.5*	5	-25
CCc1cccc(C)c1NC(=O)CO/N=C(\C)c1cc2ccccc2o1	0.9	-1	70*	0.4	8	36
Cc1cc(N/N=C\c2ccccc2)nc(-c2ccccc2O)n1	0.8	0	74*	0.9	36	-21
COc1ccc(S(=O)(=O)N2CCNC(=O)C2)cc1Br	1	-1	2	1	-9	-3
COc1ccc(-c2csc(NC(=O)c3ccc(OCC(=O)N4CCOCC4)c(OC)c3)n2)cc1OC	0.9	5	71*	1	-13	-49
O=C(NC12CC3CC(CC(C3)C1)C2)OCCNC1CCCCC1	x	9	x	x	x	12
COc1ccccc1OCCCCN1CCN(C(c2ccccc2)c2ccccc2)CC1	1	2	93*	1	47	10
COCCCN=C1NN=C(c2cc(C)n(Cc3ccco3)c2C)CS1	1.2	-3	95*	1.1	-6	6
COc1ccc(/C=C(\C#N)C(=O)Nc2ccc3[nH]c(=O)[nH]c3c2)cc1	x	0	x	x	x	-18
COc1ccc2o/c(=N\O)c(C(=O)Nc3ccccc3OC)cc2c1	0.9	11	97*	1	-4	-26
OC(COc1ccc(OCC(O)CN2CCCCCC2)cc1)CN1CCCCCC1 (stereo not drawn)	1.1	-9	30	1.1	-10	16
CCOCCCNC(=O)NC12CC3CC(CC(C3)C1)C2	1.1	6	-2	1	58*	9
Cc1cccc(Cn2cnc3c(nnn3Cc3ccc(Cl)cc3)c2=O)c1	1	-3	-3	1.1	7	18
